Measured values taken from ChEMBL document CHEMBL1151956, “Sucutiniranes C-F, cassane-type diterpenes from Bowdichia nitida” (J Nat Prod, 2009).
Calls of active or inactive are those of the source. The calls are words filed in the database; no cut-off is given here.

Legend:
HL-60 [1] = assay: Cytotoxicity against human HL60 cells after 48 hrs by MTT assay; type: functional, cell-based; details: HL-60, 48 h
Method in brief: (§1)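 Cells seeded in 96-well plates, HL-60 at 1 × 10^4 cells/well and HCT-116 and MCF-7 at 5 × 10^3 cells/well, then preincubated 24 h at 37 °C in humidified 5% CO2. Compounds were added at graded concentrations and incubated for 48 h at 37 °C. MTT (5 mg/mL) was added for 2 h, and formazan was dissolved in 10% SDS/0.01 N HCl. Absorbance was read at 550 and 700 nm. Triplicate wells were used, and IC50 was taken from percent living cells versus controls.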

HCT-116 [2] = assay: Cytotoxicity against human HCT116 cells after 48 hrs by MTT assay; type: functional, cell-based; details: HCT-116, 48 h; method in brief: as §1
MCF7 [3] = assay: Cytotoxicity against human MCF7 cells after 48 hrs by MTT assay; type: functional, cell-based; details: MCF7, 48 h; method in brief: as §1
Plasmodium falciparum = assay: Antiplasmodial activity against Plasmodium falciparum 3D7; type: functional, organism-based
HL-60 [4] = assay: Cytotoxicity against human HL60 cells at 50 uM after 48 hrs by MTT assay; type: functional, cell-based
HCT-116 [5] = assay: Cytotoxicity against human HCT116 cells at 50 uM after 48 hrs by MTT assay; type: functional, cell-based
MCF7 [6] = assay: Cytotoxicity against human MCF7 cells at 50 uM after 48 hrs by MTT assay; type: functional, cell-based

With `CC(=O)O[C@H]1C[C@H]2[C@@H](C)C3=CC(=O)O[C@@H]3C[C@@H]2[C@@]2(C)CCCC(C)(C)[C@H]12` [12-DEOXY-SUCUTINIRANE A] the IC50 (HL-60 [1]) was 32 µM.

In the case of `CC(=O)O[C@H]1[C@H](O)[C@H]2C(C)(C)CCC[C@]2(C)[C@H]2Cc3occc3[C@H](C)[C@H]12` [Sucutinirane F], the IC50 (HCT-116 [2]) is reported as 30 µM, the IC50 (MCF7 [3]) is reported as 18 µM and the Activity (Plasmodium falciparum) is reported as “inactive”. It also gave an IC50 (HL-60 [1]) of 7.5 µM.

`CC(=O)O[C@H]1Cc2c(cc3occc3c2C)[C@@]2(C)CCCC(C)(C)[C@H]12` was tested, and the Activity (HL-60 [4]) was “inactive”, the Activity (HCT-116 [5]) was “inactive” and the Activity (Plasmodium falciparum) was “inactive”. For the same compound, the Activity (MCF7 [6]) was “inactive”.

With `CC(=O)O[C@H]1C[C@H]2[C@@H](C)C3=CC(=O)O[C@]3(O)C[C@@H]2[C@@]2(C)CCCC(C)(C)[C@H]12` [SUCUTINIRANE A] the IC50 (HL-60 [1]) was 14 µM.

For `CC(=O)O[C@H]1[C@H](O)[C@H]2[C@@H](C)c3ccoc3C[C@@H]2[C@@]2(C)CCCC(C)(C)[C@H]12` [Sucutinirane E], the IC50 (HCT-116 [2]) was 36 µM, the IC50 (MCF7 [3]) was 35 µM and the Activity (Plasmodium falciparum) was “inactive”. It also gave an IC50 (HL-60 [1]) of 12 µM.

`Cc1c2c(cc3occc13)[C@@]1(C)CCCC(C)(C)[C@@H]1C=C2` was tested, and the Activity (HL-60 [4]) was “inactive”, the Activity (HCT-116 [5]) was “inactive” and the Activity (Plasmodium falciparum) was “inactive”. For the same compound, the Activity (MCF7 [6]) was “inactive”.
